Tested on: MS2 coat protein
Assay: apparent Kd, MS2 coat protein; higher = weaker binding; RNA-MaP array; FMN 200 µM where present
Outline: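 Each design was made on Illumina sequencing-chip clusters by stalled E. coli RNA polymerase and titrated with SNAP-549-labelled MS2 coat protein from 0.7 or 1.5 nM, doubling to 3 µM, in the absence and then the presence of constant ligand. The buffer was 100 mM Tris-HCl pH 7.5, 80 mM KCl, 4 mM MgCl2, BSA, DTT, yeast tRNA and Tween-20. The apparent Kd is the median of filtered per-cluster fits of binding curves, with green signal normalised to red-channel RNA signal and control-cluster median Fmax.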

[1] = designed as: ON switch for flavin mononucleotide, no ligand
[2] = ligand present: flavin mononucleotide, designed as: ON switch for flavin mononucleotide
[3] = designed as: OFF switch for flavin mononucleotide, no ligand
[4] = ligand present: flavin mononucleotide, designed as: OFF switch for flavin mononucleotide

| Sequence | apparent Kd [1] | apparent Kd [2] | apparent Kd [3] | apparent Kd [4] |
| --- | --- | --- | --- | --- |
| GGCUACGUUUCGUAGCAGUGUCAUCGAGAAGGCCCUGACAUGAGGAUCACCCAUGUUGUUACAUGGGAGGAUAUCGAUGAUACA | 0.0125 µM | 0.00496 µM |  |  |
| CAUCUUGUGUGAGGAUAUAAUGAUAAGAGGACAUUAGAAGGCACAUGAGGAUCACCCAUGUGGCCAGGUCGGCGGCUCCAUAUA |  |  | 0.0114 µM | 0.0173 µM |
| UGAAAUCAUGUAGGAUAUGCAUGGCGAAGCUACGCAGAAGGACAUGAGGAUCACCCAUGUUAUGGCUACCCAGUUCGGUGGCAA |  |  | 0.0518 µM | 0.117 µM |
| CUAAAUCAUGUAGGAUAUGCAUGGCGAAGCUACGCAGAAGGACAUGAGGAUCACCCAUGUCUCUCCGUCUGCGUACAGACGGAG |  |  | 0.0205 µM | 0.119 µM |
| GGGAAGUAAGGAUAUGCUGCUCGUCACUUGCGUGAUGAGUAGCAGAAGGUACAUGAGGAUCACCCAUGUAAAAA |  |  | 0.0302 µM | 0.0286 µM |
| GGAAAACAUGAGGAUCACCCAUGUGAAAACGUGGGAGGAUAUCGAUGGAAACCAUACUGUCGAGAAGGCCCAUGUC | 0.0518 µM | 0.018 µM |  |  |
| GAGGUGUUAGGAUAUCGGAGAUGGAGAAGAACGGGAAGAGGCGAGAAGGAACAUGAGGAUCACCCAUGUAGGUG |  |  | 0.433 µM | 0.329 µM |
| UUUGUUGUUGUGAGGAUAUCGUUGUUAUUUUGAAACGAGAAGGCACAUGAGGAUCACCCAUGUUUGUUGAUGGU |  |  | 0.0439 µM | 0.122 µM |
| CCUUGACAUGAGGAUCACCCAUGUGAGGAUAUGAUGCGAUCGUCGAAAGACGAUAGCAUCAGAAGGCACAUAUG |  |  | 0.0234 µM | 0.0957 µM |
| GGUCGUCACAUUAACAUGAGGAUCACCCAUGUCAAAAGACAUGAGGAUAUGCAUAAUAAUAUAAAGCAGAAGGCAUGGACGACC | 0.24 µM | 0.0144 µM |  |  |
| AGCUAUUACGAAGGAUAUUCUGACAUGAGGAUCACCCAUGUCUUCAUGAUUUAUUGUGAUCACAUGAAGAAGGUCGUACUAACA | 0.198 µM | 0.0483 µM |  |  |
| ACGUCGAGCCAGAAGGCAACAUGAGGAUCACCCAUGUAGUCCGGCUCGUGUUGAGGAUAUGGCACCCACGCGGAAGGCGCAGGU |  |  | 0.00554 µM | 0.00719 µM |
| AUGCCGUGCAGAGCGCGACGGCGAACAUGAGGAUCACCCAUGUAGGAUAUACUACACAAAGUGUAGUAGAAGGACGUGCGGCAC |  |  | 0.0209 µM | 0.0308 µM |
| AAAAAGUGAGGAUAUACAUGAGGAUCACCCAUGUGAAAGUCGAAAAAAAAGACAAGAAGUAGAAGGCACAAAAA |  |  | 0.0304 µM | 0.0349 µM |
| AUGCUAGUGUGAGGAUAUCAACAUGAGGAUCACCCAUGUUGGAAGUACACGACAUGCGGUACAUCUGAGAAGGUACAUUAGCAU |  |  | 0.0291 µM | 0.052 µM |
| AAGUCUGGACGAGGAUAUCAGCUGUAACUGGCGUCGACAUGAGGAUCACCCAUGUUGCUAUAGGGUGAGAAGGCGUUUGGGCAA | 0.0477 µM | 0.0288 µM |  |  |
| AAAGAAAACAUAGGAUAUGUAACAUGAGGAUCACCCAUGUAUACCUCGUAAGAGAUGAUGGAUGGACAGAAGGAUGAUCUCAGG | 0.14 µM | 0.214 µM |  |  |
| CUCAUGUGAGGAUAUGUGAUCAACCUUCUAUAUAGAUGAUGACAGAAGGCACAUGAGGAUCACCCAUGUAGAUC |  |  | 0.0655 µM | 0.0201 µM |
| UAGCCACAAGGAUAUACAUGAGGAUCACCCAUGUUUCCAGGAUGCCCUCUCAUGGGUUGUAGAAGGUGUCGGCG |  |  | 0.0158 µM | 0.0179 µM |
| UGUAUGGACAGAGGAUAUGCCGAUAGGAUCUAUUAUCGAAGAAUCCUCACAUGAGGAUCACCCAUGUAGAAGGCUGUCCAUACU |  |  | 0.00932 µM | 0.0358 µM |
| UUGGACGUCGUAGGAUAUGUAGGCUAUUCCUACAUGAGGAUCACCCAUGUUGACAUGGAAGAAGGACAGAAGGACGAUGUCCAU | 0.0304 µM | 0.00385 µM |  |  |
| UGACCCAUGACAUGAGAUGACAUGAGGAUCACCCAUGUUUACAAGGAUAUGUUGAUGAAACAUCAACAGAAGGUGUAAUGGGCU |  |  | 0.0298 µM | 0.158 µM |
| GAAGUCUAUUGAGGAUAUCGUUAUCAAAGAUAAUGAGAAGGCAAACAAUCAUGAGGACAUGAGGAUCACCCAUGUUGUGACCAU | 0.0266 µM | 0.0136 µM |  |  |
| CUAUUCCGAGGAUAUACAUGAGGAUCACCCAUGUCGGGCCUCAGCGUUUAGCGCGUAAGUAGAAGGUGGGUUUC |  |  | 0.0323 µM | 0.0378 µM |
| GCACUGGAUGUAGGAUAUCAGGACGAUAAGUCCUGAGAAGGACAUGAGGAUCACCCAUGUGAUAAUUCCAGUGCAAAUAAUAUA |  |  | 0.0143 µM | 0.031 µM |
| AGAAAAUAUGGGUAGGAUAUAUAAAGAGAAACAUGAGGAUCACCCAUGUAAAGACGAGAGUCAAAAUAGAAGGACUAAAGAAAGAA | 0.076 µM | 0.0596 µM |  |  |
| GCAUGCAAGUAGAAGGACGGAUAUUUUGAUACCGUAGGAUAUGCAGAAUCAUAUCCACAUGAUAACAUGAGGAUCACCCAUGUA |  |  | 0.015 µM | 0.0137 µM |
| CGUGAAAACAUAGGAUAUUGUUACAUGAGGAUCACCCAUGUCAACCAUUUAUCUCAAAUUGUUGACAAGAAGGAUGAGGUCACG | 0.118 µM | 0.0389 µM |  |  |

| Sequence | apparent Kd [1] | apparent Kd [2] | apparent Kd [3] | apparent Kd [4] |
| --- | --- | --- | --- | --- |
| CAGUCUACAGGAUAUACAUGAGGAUCACCCAUGUAAAUUCACUUUCGAUAGUCUACAUGUAGAAGGGUAGACUG |  |  | 0.0155 µM | 0.0186 µM |
| CCGAUGUGGGUACAGGAUAUGUGGGCCUCCACAUGAGGAUCACCCAUGUCGGAGGCAAAGCGGCUACAGAAGGGUGCGAGCUCGA | 0.011 µM | 0.0129 µM |  |  |
| AAAACUCGAGGAUAUGCAAAAUGAUUGCGAAAGCAAUCAAAACAUGAGGAUCACCCAUGUAGAAGGCGAGAAAA |  |  | 0.0237 µM | 0.0154 µM |
| UGGUGACGUUUCUUCUCGACAUGAGGAUCACCCAUGUAGACAGAGGAUAUCCGAGUUGCCAAUAUGGAGAAGGCUGACUGCGAA |  |  | 0.0066 µM | 0.00832 µM |
| UUCGUGCAGUUUUGCUGUACGCGUACAUGAGGAUCACCCAUGUAGGAUAUGGUAGGCUUUGCUUACUAGAAGGAUAGUGUGAUC |  |  | 0.163 µM | 0.0338 µM |
| AAUUCUUGUGAAGGAUAUACGGCGGGUCGCGCAGUAGAAGGUCACAUGAGGAUCACCCAUGUCGACAAUGCGCAGUAUCGACAA |  |  | 0.072 µM | 0.164 µM |
| UGUCGGAGCAGAGGAUAUUACAUGAGGAUCACCCAUGUAUGAACCAAUAGCUGGAAACAGCAAUGUAAGAAGGCUGAUCCGACA |  |  | 0.0111 µM | 0.146 µM |
| UAUAUGUCAGGAUAUCGAUUGGAGCGGAAUUUAGCUUUGGUCGAGAAGGGACAUGAGGAUCACCCAUGUUCCUC |  |  | 0.03 µM | 0.142 µM |
| GCUGACGAUGUAGGAUAUCUCGACGAUAAGUCGAGAGAAGGACAUGAGGAUCACCCAUGUAACUCUACGUCAGCGAGGAAACUC |  |  | 0.0168 µM | 0.018 µM |
| GGGCCCGGAGGAUAUACAAUUGUGUGUGGAAACGCGCGCGUACAUGAGGAUCACCCAUGUAGAAGGCCGGGCCC |  |  | 0.0159 µM | 0.0546 µM |
| GCAUACAUUCGAGGAUAUCGGUGAACAAAUUAACGAGAAGGCGAUAUAAUUUUUAAUCUUAUAAACAUGAGGAUCACCCAUGUA | 0.0218 µM | 0.0195 µM |  |  |
| GUACUACAUGAGGAUCACCCAUGUACAAAUGUACGAGGAUAUGCAUGGACGAAAGUUGGUGCAGAAGGCGUAGUAC | 0.0249 µM | 0.024 µM |  |  |
| GGUUGUCAUAGUCAUCCUUUCCGUACAUGAGGAUCACCCAUGUAGGAUAUGCUACUCACAGUGUGGCAGAAGGGCGUGUGUCUU |  |  |  | 0.0194 µM |
| ACAGUAUAUGUAGGAUAUCAUUGGCUAGGUAGGUGAGAAGGGCAUAGUACAUGAGGAUCACCCAUGUGUUGGUCCUCGCAGAAA |  |  | 0.634 µM | 0.38 µM |
| AAGGACUGAAUAAUAAGUAGAAAUACAUGAGGAUCACCCAUGUAGGAUAUCGUCAGGAAUACUGACGAGAAGGACAUACAGUCC |  |  | 0.0136 µM | 0.0167 µM |
| CUAUAUAUAUGAGGAUAUGUAUAUCCAACAUGAGGAUCACCCAUGUUGAGGAUCACCCAUGUAAAGCAGAAGGCAUAUAUAUAG | 0.0227 µM | 0.0134 µM |  |  |
| GUAUACGAUGAGGAUAUAUGAUAUCAAAGCAUCAUAGAAGGCAUCACAUGAGGAUCACCCAUGUGAUCUUCUUU |  |  | 0.0181 µM | 0.0652 µM |
| GACAUGAGGAUCACCCAUGUCCAUGCAAAAGUAGUUGAGACCAGAAGGACCGUGCGGAGUGCAGGGUAGGAUAUGGAGCCCUCA | 0.0283 µM | 0.00734 µM |  |  |
| UUUUUUGUUGUGAGGAUAUCGUUGUGGAUGUGGAUCGAGAAGGCACAUGAGGAUCACCCAUGUUUGUUGUGGUU |  |  | 0.102 µM | 0.158 µM |
| AUUGGGACAUGAGGAUCACCCAUGUACGCAGUGGGUAGAUCACAGGAUAUGCGAAGUGUGUGAGAGCAGAAGGGUGAGUACUUA | 0.343 µM | 0.0595 µM |  |  |
| ACAAGAUCAGGAUAUACAUGAGGAUCACCCAUGUUAAUCCAAAAGGGACUUUCUUUAUGUAGAAGGGAUCUUGU |  |  | 0.0312 µM | 0.0855 µM |
| GGGAUACACCAGAAGGACAUGAGGAUCACCCAUGUAGGAUAUGGGUACGCCGACAUUGGUCUGCUCUCGGUAGACUUUCCCGAU | 0.203 µM | 0.0396 µM |  |  |
| UCAUUUCUGUAAGGAUAUUAAUUCAUGACGAUACAUGAGGAUCACCCAUGUUAAGAAGGUACAAAUACAAAUAAUGCAUUGUUC |  |  | 0.0118 µM | 0.0106 µM |
| UGGUACUAGGGAGGAUAUGGGAAGAUACAUGAGGAUCACCCAUGUUUAAGAAUGCCUAGAGGCAACUAGAAGGCCCUAGUACCU | 0.393 µM | 0.0191 µM |  |  |
| GUCAGCACGUGAGGAUAUACAACACUGCUUCGGCAGUGUAUUAAGAUCACAUGAGGAUCACCCAUGUAGAAGGCACGAGCUGAU |  |  | 0.0136 µM | 0.268 µM |
| AUCUUUAAGGUAGGAUAUAGUAUGAUGGUUUAAUUAGAAGGAUCUCACAUGAGGAUCACCCAUGUAAUAGGAUUACCCAUGUAU |  |  | 0.054 µM | 0.0436 µM |
| GCCUCAUAGUAGAAGGGACUUAUACAGUAAUGUUUUUAGUGUAAAUAACAUGAGGAUCACCCAUGUCAGGAUAUACUAAGAGGC |  |  | 0.00924 µM | 0.0121 µM |

— the EternaBench riboswitch data
